Reference: ChEMBL document CHEMBL1149312, “Non-nucleoside benzimidazole-based allosteric inhibitors of the hepatitis C virus NS5B polymerase: inhibition of subgenomic hepatitis C virus RNA replicons in Huh-7 cells” (J Med Chem, 2004)
The source made the active and inactive calls. The rule behind the calls is not given here.

What was measured:
[1] = Inhibition of HCV NS5B polymerase; design: species or system Hepacivirus hominis
How it was run: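 N-terminally tagged full-length NS5B construct; IC50 values are the mean of duplicate measurements on two separate weighings.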

Bos taurus = organism: Bos taurus; test: Inhibition of calf thymus DNA-dependent RNA polymerase 2 at 200 to 250 uM
Enterovirus C = test: Inhibition of poliovirus RNA-dependent RNA polymerase at 200 to 250 uM
Hepatitis C virus [2] = test: Inhibition of subgenomic HCV RNA replication in Huh7 cells by cell-based replicon assay; assay type: functional, organism-based, Hepacivirus hominis; conditions: Huh-7
How it was run: (§1)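 Subgenomic HCV RNA replicon in Huh-7 cells. Replicon RNA was quantified by RT-PCR and normalized to cellular GAPDH mRNA. EC50 runs were done in duplicate on two separate weighings.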

Hepatitis C virus [3] = test: Inhibition of subgenomic HCV RNA replication in Huh7 cells at 74 uM by cell-based replicon assay; assay type: functional, Hepacivirus hominis; conditions: Huh-7; how it was run: as §1
[4] = Distribution coefficient, log D at pH 7.2; assay type: physicochemical; conditions: octanol/water
How it was run: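 Shake-flask partitioning between octanol and 100 mM phosphate buffer, pH 7.2; reported as log D(oct/buffer).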

[5] = Solubility in phosphate buffer at pH 7.2; assay type: physicochemical
How it was run: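 Solubility measured in phosphate buffer at pH 7.2.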

[6] = Cytotoxicity against Huh7 cells; assay type: cell-based; conditions: human, huh-7
Hepatitis C virus [7] = test: Inhibition of subgenomic HCV RNA replication in Huh7 cells at 3.4 uM by cell-based replicon assay; assay type: functional, Hepacivirus hominis; conditions: Huh-7; how it was run: as §1

| SMILES | IC50 [1] [nM] | Activity (Bos taurus) | inhibition (Enterovirus C) [%] | EC50 (Hepatitis C virus [2]) [µM] | further results |
| --- | --- | --- | --- | --- | --- |
| COc1ccc(CCNC(=O)c2ccc3c(c2)nc(-c2ccccn2)n3C2CCCCC2)cc1OC | 12000 | – | – | – | – |
| CNc1nc([C@H](Cc2c[nH]c3ccc(O)cc23)NC(=O)c2ccc3c(c2)nc(-c2ccoc2)n3C2CCCCC2)cs1 | 500 | Active | < 50 | 3 | – |
| O=C(O)c1ccc2c(c1)nc(-c1ccoc1)n2C1CCCCC1 | 1600 | – | – | – | – |
| O=C(N[C@@H](Cc1ccc(O)cc1)C(=O)N1CCOCC1)c1ccc2c(c1)nc(-c1ccoc1)n2C1CCCCC1 | 9500 | – | – | – | – |
| NC(=O)[C@H](Cc1c[nH]c2ccc(O)cc12)NC(=O)c1ccc2c(c1)nc(-c1ccoc1)n2C1CCCCC1 | 220 | – | – | 8 | – |
| O=C(N[C@@H](Cc1ccc(O)cc1)C(=O)NCc1ccncc1)c1ccc2c(c1)nc(-c1ccoc1)n2C1CCCCC1 | 3700 | – | – | > 9 | – |
| CNc1nc([C@H](Cc2ccc(O)cc2)NC(=O)c2ccc3c(c2)nc(-c2ccoc2)n3C2CCCCC2)cs1 | 2800 | Active | < 50 | 7.1 | – |
| CC(=O)Nc1nc([C@H](Cc2ccc(O)cc2)NC(=O)c2ccc3c(c2)nc(-c2ccoc2)n3C2CCCCC2)cs1 | 4800 | Active | < 50 | 2.4 | – |
| O=C(N[C@@H](Cc1ccc(O)cc1)c1cscn1)c1ccc2c(c1)nc(-c1ccoc1)n2C1CCCCC1 | 6600 | Active | < 50 | 4.3 | – |
| O=C(N[C@@H](Cc1c[nH]c2ccc(O)cc12)C(=O)O)c1ccc2c(c1)nc(-c1ccoc1)n2C1CCCCC1 | 50 | – | – | > 74 | inhibition at 74 µM (Hepatitis C virus [3]): 37%; logD [4]: 0.45; solubility [5]: > 850 µg/mL |
| O=C(N[C@@H](Cc1ccc(O)cc1)C(=O)O)c1ccc2c(c1)nc(-c1ccoc1)n2C1CCCCC1 | 500 | – | – | 48 | Activity [6]: Not Active |
| CN(C)CCCNC(=O)[C@H](Cc1ccc(O)cc1)NC(=O)c1ccc2c(c1)nc(-c1ccoc1)n2C1CCCCC1 | 1900 | – | – | – | – |
| CN(C)C(=O)[C@H](Cc1ccc(O)cc1)NC(=O)c1ccc2c(c1)nc(-c1ccoc1)n2C1CCCCC1 | 4900 | – | – | – | – |
| NC(=O)[C@H](Cc1ccc(O)cc1)NC(=O)c1ccc2c(c1)nc(-c1ccoc1)n2C1CCCCC1 | 800 | – | – | 13 | logD [4]: 3.1 |
| Nc1nc([C@H](Cc2c[nH]c3ccc(O)cc23)NC(=O)c2ccc3c(c2)nc(-c2ccoc2)n3C2CCCCC2)cs1 | 190 | Active | < 50 | 5.7 | – |
| CN1CCN(C(=O)[C@H](Cc2ccc(O)cc2)NC(=O)c2ccc3c(c2)nc(-c2ccoc2)n3C2CCCCC2)CC1 | 11000 | – | – | > 9 | – |
| Cc1nc([C@H](Cc2c[nH]c3ccc(O)cc23)NC(=O)c2ccc3c(c2)nc(-c2ccoc2)n3C2CCCCC2)cs1 | 300 | Active | < 50 | 2.4 | logD [4]: 4.6; solubility [5]: < 0.1 µg/mL |

| SMILES | IC50 [1] [nM] | Activity (Bos taurus) | inhibition (Enterovirus C) [%] | EC50 (Hepatitis C virus [2]) [µM] | further results |
| --- | --- | --- | --- | --- | --- |
| O=C(O)COc1ccc2[nH]cc(C[C@H](NC(=O)c3ccc4c(c3)nc(-c3ccoc3)n4C3CCCCC3)C(=O)O)c2c1 | 27 | – | – | 64 | logD [4]: -1.6; solubility [5]: > 850 µg/mL |
| COC(=O)[C@H](Cc1c[nH]c2ccc(O)cc12)NC(=O)c1ccc2c(c1)nc(-c1ccoc1)n2C1CCCCC1 | 380 | – | – | – | Activity [6]: Toxic; inhibition at 3.4 µM (Hepatitis C virus [7]): 30% |
| O=C(N[C@@H](Cc1ccc(O)cc1)C(=O)NCc1cccnc1)c1ccc2c(c1)nc(-c1ccoc1)n2C1CCCCC1 | 2600 | – | – | 16 | – |
| CC(C)[C@H](Cc1ccc(O)cc1)NC(=O)c1ccc2c(c1)nc(-c1ccoc1)n2C1CCCCC1 | 4300 | – | – | 3.5 | logD [4]: 3.4 |
| O=C(N[C@@H](Cc1c[nH]c2ccc(O)cc12)c1cscn1)c1ccc2c(c1)nc(-c1ccoc1)n2C1CCCCC1 | 300 | Active | < 50 | 1.7 | logD [4]: 3.8 |
| CN(C)c1nc([C@H](Cc2c[nH]c3ccc(O)cc23)NC(=O)c2ccc3c(c2)nc(-c2ccoc2)n3C2CCCCC2)cs1 | 900 | Active | < 50 | 3.7 | – |
| CC(=O)Nc1nc([C@H](Cc2ccc(O)cc2)NC(=O)c2ccc3c(c2)nc(-c2ccoc2)n3C2CCCCC2)c[nH]1 | 4200 | Active | < 50 | – | – |
| Cn1cc(C[C@H](NC(=O)c2ccc3c(c2)nc(-c2ccoc2)n3C2CCCCC2)c2csc(N)n2)c2cc(O)ccc21 | 900 | Active | < 50 | 3.4 | – |
| CN(C)c1nc([C@H](Cc2ccc(O)cc2)NC(=O)c2ccc3c(c2)nc(-c2ccoc2)n3C2CCCCC2)cs1 | 5100 | Active | < 50 | 8.3 | – |
| O=C(N[C@@H](Cc1ccc(O)cc1)C(=O)Nc1cccnc1)c1ccc2c(c1)nc(-c1ccoc1)n2C1CCCCC1 | 3000 | – | – | 6 | – |
| Nc1nc([C@H](Cc2ccc(O)cc2)NC(=O)c2ccc3c(c2)nc(-c2ccoc2)n3C2CCCCC2)cs1 | 1300 | Active | < 50 | – | – |
| O=C(N[C@@H](Cc1ccc(O)cc1)C(=O)NCc1ccccn1)c1ccc2c(c1)nc(-c1ccoc1)n2C1CCCCC1 | 2700 | – | – | 10 | – |
| Cc1nc([C@H](Cc2ccc(O)cc2)NC(=O)c2ccc3c(c2)nc(-c2ccoc2)n3C2CCCCC2)cs1 | 3300 | Active | < 50 | 7.4 | – |
| CC(=O)Nc1nc([C@H](Cc2c[nH]c3ccc(O)cc23)NC(=O)c2ccc3c(c2)nc(-c2ccoc2)n3C2CCCCC2)cs1 | 550 | Active | < 50 | 5.8 | – |
| O=C(N[C@@H](Cc1ccc(O)cc1)C(=O)NCCN1CCOCC1)c1ccc2c(c1)nc(-c1ccoc1)n2C1CCCCC1 | 3200 | – | – | > 13 | – |
| CN(C)CCNC(=O)[C@H](Cc1ccc(O)cc1)NC(=O)c1ccc2c(c1)nc(-c1ccoc1)n2C1CCCCC1 | 2100 | – | – | – | – |
